Source: ChEMBL document CHEMBL3351713, “The identification of perillyl alcohol glycosides with improved antiproliferative activity” (J Med Chem, 2014)
Activity calls are given as the source filed them. No cut-off for these calls is given here.

How the values were obtained:
[1] = target: Eukaryotic translation initiation factor 4E-binding protein 1 (Homo sapiens) (UniProt Q13541); test: Induction of 4E-BP1 phosphorylation at Thr70 in human A549 cells at 250 uM after 6 hrs by Western blotting analysis; assay type: cell-based
Outline: (§1)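 A549 cells were exposed to 250 and 500 µM for 6 h, harvested and lysed. Equal total protein was loaded for SDS-PAGE and immunoblot. Probes were p-4E-BP1 (T37/46, S65, T70), p-S6 (S235/236), eIF4E and cleaved PARP, detected by chemiluminescence.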

A549 [2] = test: Increase in PARP cleavage in human A549 cells at 250 to 500 uM after 6 hrs by Western blotting analysis; assay type: cell-based; outline: as §1
[3] = target: Eukaryotic translation initiation factor 4E-binding protein 1 (Homo sapiens) (UniProt Q13541); test: Induction of 4E-BP1 phosphorylation at Thr37/46 in human A549 cells at 500 uM after 6 hrs by Western blotting analysis; assay type: cell-based; outline: as §1
[4] = Cytotoxicity against human PC3 cells at 250 uM after 48 hrs by alamar blue assay; assay type: functional; conditions: PC-3, 48 h
Outline: (§2)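 Single 250 µM concentration. Cells seeded at 3 × 10^3/well in F-12K with 10% FBS and 2 mM L-glutamine, then adhered overnight. Exposure was 48 h at 37 °C, 5% CO2, alongside 0.5% DMSO vehicle and 1.5 mM H2O2 controls. Viability was measured by resazurin reduction (0.25 mg/mL stock, 3 h) with fluorescence read at […], em 590 nm.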

[5] = Cytotoxicity against human PC3 cells after 48 hrs by alamar blue assay; assay type: functional, cell-based; conditions: PC-3, 48 h
Outline: (§3)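 Cells seeded at 3 × 10^3/well in F-12K with 10% FBS, 2 mM L-glutamine and penicillin/streptomycin, then left to adhere overnight. Medium was replaced with nine 2- or 3-fold dilutions, with 0.5% DMSO vehicle and 1.5 mM H2O2 controls. Incubation was 48 h at 37 °C, 5% CO2. Resazurin (0.25 mg/mL stock) was added for 3 h and fluorescence read ([…], em 590 nm). IC50 came from a nonlinear dose-response fit; mean ± SD, triplicates, three independent experiments.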

[6] = target: Eukaryotic translation initiation factor 4E-binding protein 1 (Homo sapiens) (UniProt Q13541); test: Induction of 4E-BP1 phosphorylation at Thr70 in human A549 cells at 500 uM after 6 hrs by Western blotting analysis; assay type: cell-based; outline: as §1
[7] = target: Small ribosomal subunit protein eS6 (Homo sapiens) (UniProt P62753); test: Inhibition of S6 ribosomal protein phosphorylation in human A549 cells at 250 to 500 uM after 6 hrs by Western blotting analysis; assay type: cell-based; outline: as §1
A549 [8] = test: Cytotoxicity against human A549 cells after 48 hrs by alamar blue assay; assay type: functional, cell-based; conditions: A549, 48 h; outline: as §3
A549 [9] = test: Cytotoxicity against human A549 cells at 250 uM after 48 hrs by alamar blue assay; assay type: functional; conditions: A549, 48 h; outline: as §2
[10] = target: Eukaryotic translation initiation factor 4E-binding protein 1 (Homo sapiens) (UniProt Q13541); test: Induction of 4E-BP1 phosphorylation at Thr37/46 in human A549 cells at 250 uM after 6 hrs by Western blotting analysis; assay type: cell-based; outline: as §1
[11] = target: Eukaryotic translation initiation factor 4E-binding protein 1 (Homo sapiens) (UniProt Q13541); test: Induction of 4E-BP1 phosphorylation at Ser65 in human A549 cells at 250 uM after 6 hrs by Western blotting analysis; assay type: cell-based; outline: as §1
[12] = target: Eukaryotic translation initiation factor 4E-binding protein 1 (Homo sapiens) (UniProt Q13541); test: Induction of 4E-BP1 phosphorylation at Ser65 in human A549 cells at 500 uM after 6 hrs by Western blotting analysis; assay type: cell-based; outline: as §1

Sequence of Eukaryotic translation initiation factor 4E-binding protein 1 (Homo sapiens) (Q13541 whole entry): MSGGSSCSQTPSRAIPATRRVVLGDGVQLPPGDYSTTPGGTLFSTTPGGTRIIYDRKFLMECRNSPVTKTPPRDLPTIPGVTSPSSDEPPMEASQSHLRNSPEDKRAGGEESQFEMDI

Activity [1]	Activity [3]	Activity [6]	inhibition [7]	Activity [10]	Activity [11]	Activity [12]	Compound	Activity (A549 [2])	inhibition at 250 µM [4] [%]	IC50 [5] [µM]	IC50 (A549 [8]) [µM]	inhibition at 250 µM (A549 [9]) [%]
Active	Active	Active	Active	Active	Active	Active	C=C(C)[C@@H]1CC=C(CN(OC)C2O[C@H](CO)[C@@H](O)[C@H](NC(=O)CCCCCCCCC)[C@H]2O)CC1 (stereo not given in full)	Active	> 40	19	14	> 40
							C=C(C)[C@@H]1CC=C(CN(OC)[C@@H]2O[C@H](CO)[C@@H](O)[C@H](O)[C@H]2NC(=O)N(C)N=O)CC1		> 40	232	185	> 40
							C=C(C)[C@@H]1CC=C(CN(OC)C2OC[C@@H](O)[C@H](O)[C@H]2O)CC1 (stereo not given in full)		> 40	152	202	> 40
							C=C(C)[C@@H]1CC=C(/C=N/OC)CC1		> 40			> 40
							C=C(C)[C@@H]1CC=C(CN(OC)C2O[C@H](CN=[N+]=[N-])[C@@H](O)[C@H](O)[C@H]2O)CC1 (stereo not given in full)		> 40	182	163	> 40
inactive	inactive	inactive	inactive	inactive	inactive	inactive	C=C(C)[C@@H]1CC=C(CO)CC1 [PERILLYL ALCOHOL]			380	350	
							C=C(C)[C@@H]1CC=C(CN(OC)C2O[C@H](CO)[C@@H](N=[N+]=[N-])[C@H](O)[C@H]2O)CC1 (stereo not given in full)		> 40	22	4	> 40
							C=C(C)[C@@H]1CC=C(CN(OC)C2OC[C@@H](N=[N+]=[N-])[C@H](O)[C@H]2O)CC1 (stereo not given in full)		> 40	170	76	> 40
Active	Active	Active	Active	Active	Active	Active	C=C(C)[C@@H]1CC=C(CN(OC)C2O[C@H](CN=[N+]=[N-])[C@@H](N=[N+]=[N-])[C@H](O)[C@H]2O)CC1 (stereo not given in full)	Active	> 40	57	44	> 40
							C=CCOC(=O)N[C@H]1C(N(CC2=CC[C@@H](C(=C)C)CC2)OC)O[C@H](CO)[C@@H](O)[C@@H]1O (stereo not given in full)		> 40	826	114	> 40
							C=C(C)[C@@H]1CC=C(CN(OC)C2O[C@@H](CO)[C@H](N=[N+]=[N-])[C@@H](O)[C@@H]2O)CC1 (stereo not given in full)		> 40	263	451	> 40
							C=C(C)[C@@H]1CC=C(CN(OC)C2O[C@H](CNC(=O)CCCCCCCCC)[C@@H](O)[C@H](O)[C@H]2O)CC1 (stereo not given in full)		> 40	30	14	> 40
							C=C(C)[C@@H]1CC=C(CN(OC)C2O[C@H](CO)[C@@H](O)[C@H](O)[C@H]2N=[N+]=[N-])CC1 (stereo not given in full)		> 40	176	221	> 40
							C=CCOC(=O)NC[C@H]1OC(N(CC2=CC[C@@H](C(=C)C)CC2)OC)[C@H](O)[C@@H](O)[C@@H]1O (stereo not given in full)		> 40	232	140	> 40
